Source: ChEMBL document CHEMBL4118021, “Studies of TAK1-centered polypharmacology with novel covalent TAK1 inhibitors” (Bioorg Med Chem, 2017)
Active and inactive are the calls of the source. The rule behind the calls is not given here.

Columns and labels:
[1] = molecular target: T1, 80S Ribosome (Homo sapiens) (UniProt P08865+P42677+P62753+P15880+P23396+P61247+P62701+P22090+P46782+P62081+P62241+P46781+P46783+P62280+P25398+P62277+P62263+P62841+P62244+P62249+P08708+P62269+P39019+P60866+P63220+P62266+P62847+P62851+P62854+P62979+P62857+P62273+P62861+P39023+P36578+P46777+Q02878+P18124+P62424+P62917+P32969+P27635+P62906+P62913+P30050+P26373+P40429+P50914+P61313+P18621+Q07020+Q02543+P84098+P46778+P35268+P62829+P62750+P83731+P61254+P61353+P46776+P46779+P47914+P62888+P62899+P62910+P49207+P42766+P18077+Q9Y3U8+P83881+P61927+P61513+P63173+P62891+P62945+P05388+P05386); experiment: Binding affinity to RPL27 in human NCI-H358 cells at 1 uM by mass spectrometry based pull down assay; type: cell-based
[2] = molecular target: Myosin regulatory light chain 12B (Homo sapiens) (UniProt O14950); experiment: Binding affinity to MYL12B in human NCI-H358 cells at 1 uM by mass spectrometry based pull down assay; type: cell-based
Myosin regulatory light chain 12B (Homo sapiens), sequence (O14950 whole entry): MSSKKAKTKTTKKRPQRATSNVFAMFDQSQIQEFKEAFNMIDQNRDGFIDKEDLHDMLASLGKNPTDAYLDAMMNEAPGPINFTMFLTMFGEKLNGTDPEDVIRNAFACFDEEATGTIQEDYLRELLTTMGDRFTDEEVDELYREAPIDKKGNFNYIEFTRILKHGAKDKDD

[3] = molecular target: Mitogen-activated protein kinase 1 (Homo sapiens) (UniProt P28482); experiment: Binding affinity to MAPK1 in human NCI-H23 cells at 1 uM by mass spectrometry based pull down assay; type: cell-based
[4] = molecular target: T1, 80S Ribosome (Homo sapiens); experiment: Binding affinity to RPS26 in human NCI-H23 cells at 1 uM by mass spectrometry based pull down assay; type: cell-based
[5] = molecular target: T1, 80S Ribosome (Homo sapiens); experiment: Binding affinity to RPS10 in human NCI-H23 cells at 1 uM by mass spectrometry based pull down assay; type: cell-based
[6] = molecular target: Glycogen phosphorylase, brain form (Homo sapiens) (UniProt P11216); experiment: Binding affinity to PYGB in human NCI-H358 cells at 1 uM by mass spectrometry based pull down assay; type: cell-based
Glycogen phosphorylase, brain form (Homo sapiens), sequence (P11216 whole entry): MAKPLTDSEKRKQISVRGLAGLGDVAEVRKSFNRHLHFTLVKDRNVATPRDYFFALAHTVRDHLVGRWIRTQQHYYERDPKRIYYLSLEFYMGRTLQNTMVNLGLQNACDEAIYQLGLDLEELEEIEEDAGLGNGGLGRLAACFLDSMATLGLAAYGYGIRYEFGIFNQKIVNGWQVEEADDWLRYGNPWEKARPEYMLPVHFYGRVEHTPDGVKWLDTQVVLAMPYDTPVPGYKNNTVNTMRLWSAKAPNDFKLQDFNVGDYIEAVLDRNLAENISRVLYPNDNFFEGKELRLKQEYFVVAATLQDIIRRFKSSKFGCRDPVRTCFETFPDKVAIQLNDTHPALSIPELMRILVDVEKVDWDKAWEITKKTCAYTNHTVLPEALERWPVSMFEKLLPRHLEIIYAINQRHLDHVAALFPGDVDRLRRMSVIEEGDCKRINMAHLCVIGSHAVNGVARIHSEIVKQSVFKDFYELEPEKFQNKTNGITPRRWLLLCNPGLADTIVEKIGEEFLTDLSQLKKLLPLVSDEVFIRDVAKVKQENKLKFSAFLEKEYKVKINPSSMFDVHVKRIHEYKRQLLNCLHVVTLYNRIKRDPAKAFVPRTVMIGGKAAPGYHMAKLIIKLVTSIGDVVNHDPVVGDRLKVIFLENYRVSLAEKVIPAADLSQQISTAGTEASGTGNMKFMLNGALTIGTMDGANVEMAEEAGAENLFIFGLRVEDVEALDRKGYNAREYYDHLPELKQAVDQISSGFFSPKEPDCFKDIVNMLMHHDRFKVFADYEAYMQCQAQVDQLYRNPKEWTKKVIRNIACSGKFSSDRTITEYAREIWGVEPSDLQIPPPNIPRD

[7] = molecular target: Acidic leucine-rich nuclear phosphoprotein 32 family member A (Homo sapiens) (UniProt P39687); experiment: Binding affinity to ANP32A in human NCI-H23 cells at 1 uM by mass spectrometry based pull down assay; type: cell-based
[8] = molecular target: T1, 80S Ribosome (Homo sapiens); experiment: Binding affinity to RPL23A in human NCI-H23 cells at 1 uM by mass spectrometry based pull down assay; type: cell-based
[9] = molecular target: 14-3-3 protein sigma (Homo sapiens) (UniProt P31947); experiment: Binding affinity to SFN in human NCI-H23 cells at 1 uM by mass spectrometry based pull down assay; type: cell-based
14-3-3 protein sigma (Homo sapiens), sequence (P31947 whole entry): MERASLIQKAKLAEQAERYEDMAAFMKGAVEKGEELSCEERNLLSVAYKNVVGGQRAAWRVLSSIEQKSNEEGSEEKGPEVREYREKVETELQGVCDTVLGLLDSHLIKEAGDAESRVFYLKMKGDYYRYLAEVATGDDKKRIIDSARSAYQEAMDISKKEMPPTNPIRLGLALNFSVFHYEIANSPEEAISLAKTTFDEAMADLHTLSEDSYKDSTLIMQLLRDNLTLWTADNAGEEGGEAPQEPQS

[10] = molecular target: Transforming growth factor-beta-induced protein ig-h3 (Homo sapiens) (UniProt Q15582); experiment: Binding affinity to TGFBI in human NCI-H358 cells at 1 uM by mass spectrometry based pull down assay; type: cell-based
Transforming growth factor-beta-induced protein ig-h3 (Homo sapiens), sequence (Q15582 whole entry): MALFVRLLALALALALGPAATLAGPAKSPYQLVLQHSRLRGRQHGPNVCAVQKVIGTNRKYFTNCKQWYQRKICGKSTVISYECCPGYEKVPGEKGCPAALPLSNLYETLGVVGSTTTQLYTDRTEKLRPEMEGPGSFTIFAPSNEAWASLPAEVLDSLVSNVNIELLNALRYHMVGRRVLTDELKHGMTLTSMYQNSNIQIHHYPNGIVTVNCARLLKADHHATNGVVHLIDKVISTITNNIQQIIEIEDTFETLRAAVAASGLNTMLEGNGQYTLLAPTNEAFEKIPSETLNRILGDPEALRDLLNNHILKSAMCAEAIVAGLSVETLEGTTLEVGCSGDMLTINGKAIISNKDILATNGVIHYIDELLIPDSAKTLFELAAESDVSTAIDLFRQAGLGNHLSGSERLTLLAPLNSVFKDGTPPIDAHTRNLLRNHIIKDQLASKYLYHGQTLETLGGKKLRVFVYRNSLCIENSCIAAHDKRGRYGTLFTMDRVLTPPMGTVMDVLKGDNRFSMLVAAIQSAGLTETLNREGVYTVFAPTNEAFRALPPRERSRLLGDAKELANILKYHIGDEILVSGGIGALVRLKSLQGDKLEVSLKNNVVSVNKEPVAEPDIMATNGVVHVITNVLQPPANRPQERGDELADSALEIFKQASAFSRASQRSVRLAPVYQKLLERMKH

[11] = molecular target: ATP-dependent 6-phosphofructokinase, muscle type (Homo sapiens) (UniProt P08237); experiment: Binding affinity to PFKM in human NCI-H23 cells at 1 uM by mass spectrometry based pull down assay; type: cell-based
[12] = molecular target: Lactoylglutathione lyase (Homo sapiens) (UniProt Q04760); experiment: Binding affinity to GLO1 in human NCI-H358 cells at 1 uM by mass spectrometry based pull down assay; type: cell-based
Lactoylglutathione lyase (Homo sapiens), sequence (Q04760 2-184 limits assumed): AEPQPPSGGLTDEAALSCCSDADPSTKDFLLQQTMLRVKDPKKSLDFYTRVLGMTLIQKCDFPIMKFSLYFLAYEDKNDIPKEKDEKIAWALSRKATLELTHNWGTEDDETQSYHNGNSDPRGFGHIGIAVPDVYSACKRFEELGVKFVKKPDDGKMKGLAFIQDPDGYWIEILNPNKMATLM

[13] = molecular target: 182 kDa tankyrase-1-binding protein (Homo sapiens) (UniProt Q9C0C2); experiment: Binding affinity to TNKS1BP1 in human NCI-H358 cells at 1 uM by mass spectrometry based pull down assay; type: cell-based
[14] = molecular target: Protein CIP2A (Homo sapiens) (UniProt Q8TCG1); experiment: Binding affinity to KIAA1524 in human NCI-H23 cells at 1 uM by mass spectrometry based pull down assay; type: cell-based
[15] = molecular target: TBC1 domain family member 15 (Homo sapiens) (UniProt Q8TC07); experiment: Binding affinity to TBC1D15 in human NCI-H358 cells at 1 uM by mass spectrometry based pull down assay; type: cell-based
TBC1 domain family member 15 (Homo sapiens), sequence (Q8TC07 whole entry, the tested form may be a part): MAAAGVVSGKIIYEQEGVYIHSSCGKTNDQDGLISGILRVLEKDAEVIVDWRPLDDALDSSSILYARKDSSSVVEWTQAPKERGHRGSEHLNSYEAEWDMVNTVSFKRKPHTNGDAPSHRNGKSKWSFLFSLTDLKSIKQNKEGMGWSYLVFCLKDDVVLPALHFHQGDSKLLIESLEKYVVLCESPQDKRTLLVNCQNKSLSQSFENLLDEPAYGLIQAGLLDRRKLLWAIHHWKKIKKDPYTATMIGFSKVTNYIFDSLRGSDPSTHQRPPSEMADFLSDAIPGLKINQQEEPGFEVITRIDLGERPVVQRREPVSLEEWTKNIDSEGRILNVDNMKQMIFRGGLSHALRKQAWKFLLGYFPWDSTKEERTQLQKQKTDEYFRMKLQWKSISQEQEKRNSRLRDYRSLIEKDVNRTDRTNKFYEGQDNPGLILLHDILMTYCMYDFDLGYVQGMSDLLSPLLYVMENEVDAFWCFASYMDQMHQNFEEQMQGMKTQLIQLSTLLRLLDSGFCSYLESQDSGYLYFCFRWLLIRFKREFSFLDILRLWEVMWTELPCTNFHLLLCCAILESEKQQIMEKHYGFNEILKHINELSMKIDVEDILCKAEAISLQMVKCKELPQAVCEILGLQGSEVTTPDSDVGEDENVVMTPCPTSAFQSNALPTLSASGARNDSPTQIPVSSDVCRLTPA

[16] = molecular target: ATP synthase F(1) complex subunit alpha, mitochondrial (Homo sapiens) (UniProt P25705); experiment: Binding affinity to ATP5A1 in human NCI-H358 cells at 1 uM by mass spectrometry based pull down assay; type: cell-based
ATP synthase F(1) complex subunit alpha, mitochondrial (Homo sapiens), sequence (P25705 whole entry, one chain of several): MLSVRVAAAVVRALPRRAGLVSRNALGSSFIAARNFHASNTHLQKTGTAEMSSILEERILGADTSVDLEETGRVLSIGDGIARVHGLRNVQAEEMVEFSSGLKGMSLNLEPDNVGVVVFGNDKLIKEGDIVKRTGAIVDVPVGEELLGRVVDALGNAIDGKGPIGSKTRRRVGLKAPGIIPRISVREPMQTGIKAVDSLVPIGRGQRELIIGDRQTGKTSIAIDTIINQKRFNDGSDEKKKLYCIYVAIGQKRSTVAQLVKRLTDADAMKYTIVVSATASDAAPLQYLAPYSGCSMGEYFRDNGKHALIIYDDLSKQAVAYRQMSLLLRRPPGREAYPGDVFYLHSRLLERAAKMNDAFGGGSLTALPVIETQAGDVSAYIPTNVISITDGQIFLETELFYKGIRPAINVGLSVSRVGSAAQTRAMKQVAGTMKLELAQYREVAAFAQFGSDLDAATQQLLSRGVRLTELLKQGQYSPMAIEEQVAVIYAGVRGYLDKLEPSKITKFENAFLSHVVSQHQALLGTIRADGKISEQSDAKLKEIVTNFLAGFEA

[17] = molecular target: Trifunctional enzyme subunit alpha, mitochondrial (Homo sapiens) (UniProt P40939); experiment: Binding affinity to HADHA in human NCI-H23 cells at 1 uM by mass spectrometry based pull down assay; type: cell-based
[18] = molecular target: Thioredoxin-related transmembrane protein 1 (Homo sapiens) (UniProt Q9H3N1); experiment: Binding affinity to TMX1 in human NCI-H23 cells at 1 uM by mass spectrometry based pull down assay; type: cell-based
[19] = molecular target: T2, Dual specificity mitogen-activated protein kinase kinase 6 (Homo sapiens) (UniProt P52564); experiment: Inhibition of MAP2K6 in human SKCO1 cells at 1 uM after 4 hrs using biotin labeled DVKPSNVLINALGQVK probe by mass-spectrometric analysis relative to control; type: cell-based
T2 sequence (whole entry): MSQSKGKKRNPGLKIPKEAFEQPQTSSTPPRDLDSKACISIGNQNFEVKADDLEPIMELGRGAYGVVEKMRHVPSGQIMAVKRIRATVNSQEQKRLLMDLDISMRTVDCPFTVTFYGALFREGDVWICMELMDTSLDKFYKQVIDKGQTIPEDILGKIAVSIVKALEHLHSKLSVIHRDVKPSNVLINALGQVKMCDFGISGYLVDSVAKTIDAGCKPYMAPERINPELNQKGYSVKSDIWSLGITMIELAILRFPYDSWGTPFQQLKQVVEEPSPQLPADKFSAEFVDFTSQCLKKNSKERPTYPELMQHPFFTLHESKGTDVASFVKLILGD

[20] = molecular target: TGF-beta receptor type-2 (Homo sapiens) (UniProt P37173); experiment: Inhibition of human TGFBR2 (218 to 567 residues) expressed in bacterial expression system assessed as enzyme activity at 1 uM by KINOMEScan assay relative to control; parameters: scale not given: the % may be the effect or the level left
Summary of the method: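 In vitro ATP-site competition binding assay across a panel of 456 kinases, with compound tested at 1 and 10 μM.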

[21] = molecular target: Dual specificity mitogen-activated protein kinase kinase 1 (Homo sapiens) (UniProt Q02750); experiment: Inhibition of full length human MEK1 (1 to 393 residues) expressed in mammalian expression system assessed as enzyme activity at 10 uM by KINOMEScan assay relative to control; parameters: scale not given: the % may be the effect or the level left
Dual specificity mitogen-activated protein kinase kinase 1 (Homo sapiens), sequence (Q02750 whole entry, the tested form may be a part): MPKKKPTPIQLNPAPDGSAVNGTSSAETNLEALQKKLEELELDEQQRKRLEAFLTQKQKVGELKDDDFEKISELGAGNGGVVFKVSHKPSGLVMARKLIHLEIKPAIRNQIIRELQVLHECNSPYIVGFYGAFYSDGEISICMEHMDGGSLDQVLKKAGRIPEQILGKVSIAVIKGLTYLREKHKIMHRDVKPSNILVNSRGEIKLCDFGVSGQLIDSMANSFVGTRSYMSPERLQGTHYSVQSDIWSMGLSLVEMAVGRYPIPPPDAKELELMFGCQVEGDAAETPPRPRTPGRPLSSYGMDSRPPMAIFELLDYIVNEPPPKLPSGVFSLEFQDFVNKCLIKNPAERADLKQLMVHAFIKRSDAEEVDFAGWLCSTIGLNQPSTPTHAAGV
Summary of the method: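 In vitro ATP-site competition binding assay (KinomeScan) across a panel of 456 kinases. Compound was tested at 1 and 10 μM. The read-out is the binding inhibition score relative to control.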

[22] = molecular target: Activated CDC42 kinase 1 (Homo sapiens) (UniProt Q07912); experiment: Inhibition of ACK in human SKCO1 cells at 1 uM after 4 hrs using biotin labeled TVSVAVKCLKPDVLSQPEAMDDFIR probe by mass-spectrometric analysis relative to control; type: cell-based
[23] = molecular target: Serine/threonine-protein kinase Nek1 (Homo sapiens) (UniProt Q96PY6); experiment: Inhibition of NEK1 in human SKCO1 cells at 1 uM after 4 hrs using biotin labeled DIKSQNIFLTK probe by mass-spectrometric analysis relative to control; type: cell-based
Serine/threonine-protein kinase Nek1 (Homo sapiens), sequence (Q96PY6 whole entry): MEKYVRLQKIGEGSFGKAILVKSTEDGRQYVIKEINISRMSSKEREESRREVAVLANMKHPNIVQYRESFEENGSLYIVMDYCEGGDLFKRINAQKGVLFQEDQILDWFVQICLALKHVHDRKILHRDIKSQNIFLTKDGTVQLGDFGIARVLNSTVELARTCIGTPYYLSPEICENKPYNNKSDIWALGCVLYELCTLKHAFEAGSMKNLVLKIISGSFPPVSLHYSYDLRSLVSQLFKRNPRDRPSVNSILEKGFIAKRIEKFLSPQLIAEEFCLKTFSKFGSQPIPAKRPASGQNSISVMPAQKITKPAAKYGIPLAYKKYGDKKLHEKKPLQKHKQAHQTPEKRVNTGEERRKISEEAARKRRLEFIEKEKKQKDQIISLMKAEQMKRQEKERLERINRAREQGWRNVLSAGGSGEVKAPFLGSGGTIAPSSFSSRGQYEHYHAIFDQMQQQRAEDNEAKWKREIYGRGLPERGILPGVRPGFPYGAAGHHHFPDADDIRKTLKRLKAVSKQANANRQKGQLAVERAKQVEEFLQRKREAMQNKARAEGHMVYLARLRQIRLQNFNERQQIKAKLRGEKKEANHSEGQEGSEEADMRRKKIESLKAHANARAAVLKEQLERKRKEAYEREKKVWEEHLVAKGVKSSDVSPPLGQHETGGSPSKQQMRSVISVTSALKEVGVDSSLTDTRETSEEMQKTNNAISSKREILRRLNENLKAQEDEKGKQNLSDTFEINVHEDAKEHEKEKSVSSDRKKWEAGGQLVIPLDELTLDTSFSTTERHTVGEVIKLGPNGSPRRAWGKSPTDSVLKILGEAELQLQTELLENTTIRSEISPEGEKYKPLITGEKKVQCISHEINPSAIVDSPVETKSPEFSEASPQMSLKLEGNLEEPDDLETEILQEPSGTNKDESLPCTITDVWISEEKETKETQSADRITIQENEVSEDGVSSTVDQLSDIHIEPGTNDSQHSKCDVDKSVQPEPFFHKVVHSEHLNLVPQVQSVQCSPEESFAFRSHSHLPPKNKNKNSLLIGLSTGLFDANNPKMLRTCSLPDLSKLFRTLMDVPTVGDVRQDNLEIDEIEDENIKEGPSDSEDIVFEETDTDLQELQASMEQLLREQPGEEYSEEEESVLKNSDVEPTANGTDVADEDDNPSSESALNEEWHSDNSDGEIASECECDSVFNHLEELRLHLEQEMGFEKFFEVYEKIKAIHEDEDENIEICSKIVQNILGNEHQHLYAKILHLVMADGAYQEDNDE

C=CC(=O)Nc1ccccc1Nc1nc(Nc2ccc(N3CCN(CCOCCOCCOCCNC(=O)CCCC[C@@H]4SC[C@@H]5NC(=O)N[C@@H]54)CC3)cc2)ncc1Cl
Activity [1]: Active | Activity [2]: Active | Activity [3]: Active | Activity [4]: Active | Activity [5]: Active | Activity [6]: Active | Activity [7]: Active | Activity [8]: Active | Activity [9]: Active | Activity [10]: Active | Activity [11]: Active | Activity [12]: Active | Activity [13]: Active | Activity [14]: Active | Activity [15]: Active | Activity [16]: Active | Activity [17]: Active | Activity [18]: Active

COc1cc(O)c2c(c1)/C=C/C[C@H](O)[C@H](O)C(=O)/C=C\C[C@H](C)OC2=O
inhibition [19]: 54.2% | Activity [20]: 3.8% | Activity [21]: 0.05%

C=CC(=O)Nc1ccccc1Nc1nc(Nc2ccc(N3CCN(C)CC3)cc2)ncc1Cl
inhibition [22]: 45.1%

C=CC(=O)Nc1ccccc1Oc1nc(Nc2cnn(CCOC)c2)ncc1Cl
inhibition [23]: -7.4%
